Measurements from ChEMBL document CHEMBL4011617, “Ugi Reaction-Derived α-Acyl Aminocarboxamides Bind to Phosphatidylinositol 3-Kinase-Related Kinases, Inhibit HSF1-Dependent Heat Shock Response, and Induce Apoptosis in Multiple Myeloma Cells” (J Med Chem, 2017).
Activity calls are given as the source filed them. The calls are words filed in the database; no cut-off is given here.

Experiments:
[1] = molecular target: Mitogen-activated protein kinase kinase kinase 6 (Homo sapiens) (UniProt O95382); experiment: Binding affinity to MAP3K6 in human INA-6 cells after 3 hrs by nanoLC-MS/MS method; type: cell-based
Sequence of Mitogen-activated protein kinase kinase kinase 6 (Homo sapiens) (O95382 whole entry): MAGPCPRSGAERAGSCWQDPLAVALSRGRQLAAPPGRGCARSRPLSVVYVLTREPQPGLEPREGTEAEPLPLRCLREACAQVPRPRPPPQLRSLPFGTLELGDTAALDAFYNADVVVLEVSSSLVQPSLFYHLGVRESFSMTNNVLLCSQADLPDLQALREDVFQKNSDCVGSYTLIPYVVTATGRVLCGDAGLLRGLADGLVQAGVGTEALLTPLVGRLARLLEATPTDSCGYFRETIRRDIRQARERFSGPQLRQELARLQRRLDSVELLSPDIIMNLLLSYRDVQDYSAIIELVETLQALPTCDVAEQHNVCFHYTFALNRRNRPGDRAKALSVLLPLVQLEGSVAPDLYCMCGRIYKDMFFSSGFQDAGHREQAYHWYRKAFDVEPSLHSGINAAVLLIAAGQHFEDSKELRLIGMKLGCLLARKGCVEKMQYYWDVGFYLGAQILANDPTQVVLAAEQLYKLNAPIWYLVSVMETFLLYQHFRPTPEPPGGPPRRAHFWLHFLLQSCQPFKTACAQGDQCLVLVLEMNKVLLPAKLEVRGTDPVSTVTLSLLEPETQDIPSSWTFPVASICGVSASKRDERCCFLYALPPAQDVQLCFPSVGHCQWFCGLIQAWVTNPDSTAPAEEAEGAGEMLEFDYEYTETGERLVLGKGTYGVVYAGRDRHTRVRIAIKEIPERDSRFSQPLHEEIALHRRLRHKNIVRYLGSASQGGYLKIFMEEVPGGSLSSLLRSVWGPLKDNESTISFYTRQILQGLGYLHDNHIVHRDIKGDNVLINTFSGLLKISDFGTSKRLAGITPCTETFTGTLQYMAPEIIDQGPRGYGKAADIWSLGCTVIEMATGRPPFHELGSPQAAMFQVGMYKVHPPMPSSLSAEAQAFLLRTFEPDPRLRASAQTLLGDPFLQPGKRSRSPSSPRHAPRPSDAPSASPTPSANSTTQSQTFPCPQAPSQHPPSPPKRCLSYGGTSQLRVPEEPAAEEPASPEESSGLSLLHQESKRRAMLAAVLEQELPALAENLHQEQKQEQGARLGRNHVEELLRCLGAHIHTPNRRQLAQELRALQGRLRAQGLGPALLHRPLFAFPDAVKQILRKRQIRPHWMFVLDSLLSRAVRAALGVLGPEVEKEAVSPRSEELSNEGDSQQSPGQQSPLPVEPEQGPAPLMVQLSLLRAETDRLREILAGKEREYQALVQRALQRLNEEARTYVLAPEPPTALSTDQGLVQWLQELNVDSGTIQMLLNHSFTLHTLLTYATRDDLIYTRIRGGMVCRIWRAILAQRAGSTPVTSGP
In short: (§1)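 The biotinylated inhibitor was loaded on streptavidin beads, with empty beads as the control. Eluates were trypsin-digested and run by nanoLC-MS/MS. Inhibitor/control ratios came from label-free quantification, taken as medians of five biological replicates. Enrichment was called at Benjamini-Hochberg-adjusted limma p < 0.02.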

[2] = molecular target: Exportin-T (Homo sapiens) (UniProt O43592); experiment: Binding affinity to XPOT protein in human INA-6 cells after 3 hrs by nanoLC-MS/MS method; type: cell-based; in short: as §1
[3] = molecular target: Serine/threonine-protein phosphatase 6 regulatory subunit 1 (Homo sapiens) (UniProt Q9UPN7); experiment: Binding affinity to PP6R1 protein in human INA-6 cells after 3 hrs by nanoLC-MS/MS method; type: cell-based; in short: as §1
[4] = molecular target: Brefeldin A-inhibited guanine nucleotide-exchange protein 2 (Homo sapiens) (UniProt Q9Y6D5); experiment: Binding affinity to BIG2 protein in human INA-6 cells after 3 hrs by nanoLC-MS/MS method; type: cell-based; in short: as §1
[5] = molecular target: Serine/threonine-protein phosphatase 6 catalytic subunit (Homo sapiens) (UniProt O00743); experiment: Binding affinity to serine/threonine-protein phosphatase 6 catalytic subunit in human INA-6 cells after 3 hrs by nanoLC-MS/MS method; type: cell-based; in short: as §1
[6] = molecular target: Survival of motor neuron-related-splicing factor 30 (Homo sapiens) (UniProt O75940); experiment: Binding affinity to survival of motor neuron-related-splicing factor 30 in human INA-6 cells after 3 hrs by nanoLC-MS/MS method; type: cell-based; in short: as §1
Sequence of Survival of motor neuron-related-splicing factor 30 (Homo sapiens) (O75940 whole entry): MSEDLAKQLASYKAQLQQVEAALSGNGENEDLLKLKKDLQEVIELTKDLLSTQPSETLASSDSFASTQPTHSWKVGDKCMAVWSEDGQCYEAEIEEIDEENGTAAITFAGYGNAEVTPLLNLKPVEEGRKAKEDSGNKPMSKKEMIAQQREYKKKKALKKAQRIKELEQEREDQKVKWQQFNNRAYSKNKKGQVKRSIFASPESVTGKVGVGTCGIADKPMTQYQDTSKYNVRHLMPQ

[7] = molecular target: CCR4-NOT transcription complex subunit 1 (Homo sapiens) (UniProt A5YKK6); experiment: Binding affinity to CNOT1 protein in human INA-6 cells after 3 hrs by nanoLC-MS/MS method; type: cell-based; in short: as §1
[8] = molecular target: MICOS complex subunit MIC10 (Homo sapiens) (UniProt Q5TGZ0); experiment: Binding affinity to MICOS complex subunit MIC10 in human INA-6 cells after 3 hrs by nanoLC-MS/MS method; type: cell-based; in short: as §1
Sequence of MICOS complex subunit MIC10 (Homo sapiens) (Q5TGZ0 whole entry, one chain of several): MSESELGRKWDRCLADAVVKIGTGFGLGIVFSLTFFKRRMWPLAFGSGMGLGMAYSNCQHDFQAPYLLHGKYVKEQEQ

[9] = molecular target: Survival motor neuron protein (Homo sapiens) (UniProt Q16637); experiment: Binding affinity to survival motor neuron protein in human INA-6 cells after 3 hrs by nanoLC-MS/MS method; type: cell-based; in short: as §1
Sequence of Survival motor neuron protein (Homo sapiens) (Q16637 whole entry): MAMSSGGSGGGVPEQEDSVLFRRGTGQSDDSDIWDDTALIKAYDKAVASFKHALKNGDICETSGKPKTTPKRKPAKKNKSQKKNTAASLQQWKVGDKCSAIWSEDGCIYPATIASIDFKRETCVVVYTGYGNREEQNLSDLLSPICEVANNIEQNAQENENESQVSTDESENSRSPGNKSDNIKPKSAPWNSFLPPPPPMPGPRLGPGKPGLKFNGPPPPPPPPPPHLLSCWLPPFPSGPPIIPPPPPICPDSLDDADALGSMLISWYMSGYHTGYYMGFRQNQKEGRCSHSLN

[10] = molecular target: Serine/threonine-protein phosphatase 6 regulatory subunit 3 (Homo sapiens) (UniProt Q5H9R7); experiment: Binding affinity to serine/threonine-protein phosphatase 6 regulatory subunit 3 in human INA-6 cells after 3 hrs by nanoLC-MS/MS method; type: cell-based; in short: as §1
[11] = molecular target: Conserved oligomeric Golgi complex subunit 6 (Homo sapiens) (UniProt Q9Y2V7); experiment: Binding affinity to COG6 in human INA-6 cells after 3 hrs by nanoLC-MS/MS method; type: cell-based; in short: as §1
[12] = molecular target: MICOS complex subunit MIC25 (Homo sapiens) (UniProt Q9BRQ6); experiment: Binding affinity to MICOS complex subunit MIC25 in human INA-6 cells after 3 hrs by nanoLC-MS/MS method; type: cell-based; in short: as §1
Sequence of MICOS complex subunit MIC25 (Homo sapiens) (Q9BRQ6 whole entry, one chain of several): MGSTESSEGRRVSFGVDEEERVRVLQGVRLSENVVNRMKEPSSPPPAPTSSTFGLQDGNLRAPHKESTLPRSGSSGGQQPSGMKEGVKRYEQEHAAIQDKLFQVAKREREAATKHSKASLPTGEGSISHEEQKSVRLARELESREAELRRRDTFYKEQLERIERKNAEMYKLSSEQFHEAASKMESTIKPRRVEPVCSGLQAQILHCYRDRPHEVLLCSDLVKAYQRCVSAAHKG

[13] = molecular target: MICOS complex subunit MIC60 (Homo sapiens) (UniProt Q16891); experiment: Binding affinity to MICOS complex subunit MIC60 in human INA-6 cells after 3 hrs by nanoLC-MS/MS method; type: cell-based; in short: as §1
[14] = molecular target: Conserved oligomeric Golgi complex subunit 4 (Homo sapiens) (UniProt Q9H9E3); experiment: Binding affinity to COG4 in human INA-6 cells after 3 hrs by nanoLC-MS/MS method; type: cell-based; in short: as §1
Sequence of Conserved oligomeric Golgi complex subunit 4 (Homo sapiens) (Q9H9E3 whole entry, one chain of several): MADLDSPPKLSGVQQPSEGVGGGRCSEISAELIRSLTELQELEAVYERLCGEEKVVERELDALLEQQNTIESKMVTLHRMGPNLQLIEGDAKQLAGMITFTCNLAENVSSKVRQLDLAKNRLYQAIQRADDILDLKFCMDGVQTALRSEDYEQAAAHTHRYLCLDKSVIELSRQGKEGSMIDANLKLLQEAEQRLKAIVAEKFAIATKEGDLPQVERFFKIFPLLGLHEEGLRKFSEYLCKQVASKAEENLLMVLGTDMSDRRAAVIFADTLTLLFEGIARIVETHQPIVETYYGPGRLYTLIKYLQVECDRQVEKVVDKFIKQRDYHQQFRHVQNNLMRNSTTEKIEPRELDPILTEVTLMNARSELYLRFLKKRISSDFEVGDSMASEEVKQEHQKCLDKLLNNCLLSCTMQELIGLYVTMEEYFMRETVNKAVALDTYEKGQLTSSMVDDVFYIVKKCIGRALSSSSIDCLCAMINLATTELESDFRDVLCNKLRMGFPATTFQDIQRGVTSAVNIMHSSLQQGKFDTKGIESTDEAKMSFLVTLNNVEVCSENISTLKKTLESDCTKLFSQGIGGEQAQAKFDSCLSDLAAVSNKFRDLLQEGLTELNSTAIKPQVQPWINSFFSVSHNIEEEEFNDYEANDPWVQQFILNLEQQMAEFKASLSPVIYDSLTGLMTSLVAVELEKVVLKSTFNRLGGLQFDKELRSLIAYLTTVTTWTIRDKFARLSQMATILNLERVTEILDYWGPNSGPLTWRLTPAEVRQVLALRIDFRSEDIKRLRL

INA-6 [15] = experiment: Inhibition of heat shock response in human INA-6 cells assessed as reduction in HSF-1 mediated upregulation of the heat shock protein HSP72 at 50 uM preincubated for 4 hrs followed by HSP90 inhibitor and HSR inducer NVP-AUY922 addition measured after 4 hrs by ELISA; type: functional, cell-based
In short: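 HSP72 quantified by ELISA in the same protein lysates used for Western blots. INA-6 cells received compound for 4 h, then NVP-AUY922 co-treatment for 4 h more to stimulate HSF1. DMSO-only and NVP-AUY922-only cells served as negative and positive controls.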

[16] = molecular target: Serine/threonine-protein phosphatase 6 regulatory ankyrin repeat subunit A (Homo sapiens) (UniProt O15084); experiment: Binding affinity to serine/threonine-protein phosphatase 6 regulatory ankyrin repeat subunit A in human INA-6 cells after 3 hrs by nanoLC-MS/MS method; type: cell-based; in short: as §1
Sequence of Serine/threonine-protein phosphatase 6 regulatory ankyrin repeat subunit A (Homo sapiens) (O15084 whole entry): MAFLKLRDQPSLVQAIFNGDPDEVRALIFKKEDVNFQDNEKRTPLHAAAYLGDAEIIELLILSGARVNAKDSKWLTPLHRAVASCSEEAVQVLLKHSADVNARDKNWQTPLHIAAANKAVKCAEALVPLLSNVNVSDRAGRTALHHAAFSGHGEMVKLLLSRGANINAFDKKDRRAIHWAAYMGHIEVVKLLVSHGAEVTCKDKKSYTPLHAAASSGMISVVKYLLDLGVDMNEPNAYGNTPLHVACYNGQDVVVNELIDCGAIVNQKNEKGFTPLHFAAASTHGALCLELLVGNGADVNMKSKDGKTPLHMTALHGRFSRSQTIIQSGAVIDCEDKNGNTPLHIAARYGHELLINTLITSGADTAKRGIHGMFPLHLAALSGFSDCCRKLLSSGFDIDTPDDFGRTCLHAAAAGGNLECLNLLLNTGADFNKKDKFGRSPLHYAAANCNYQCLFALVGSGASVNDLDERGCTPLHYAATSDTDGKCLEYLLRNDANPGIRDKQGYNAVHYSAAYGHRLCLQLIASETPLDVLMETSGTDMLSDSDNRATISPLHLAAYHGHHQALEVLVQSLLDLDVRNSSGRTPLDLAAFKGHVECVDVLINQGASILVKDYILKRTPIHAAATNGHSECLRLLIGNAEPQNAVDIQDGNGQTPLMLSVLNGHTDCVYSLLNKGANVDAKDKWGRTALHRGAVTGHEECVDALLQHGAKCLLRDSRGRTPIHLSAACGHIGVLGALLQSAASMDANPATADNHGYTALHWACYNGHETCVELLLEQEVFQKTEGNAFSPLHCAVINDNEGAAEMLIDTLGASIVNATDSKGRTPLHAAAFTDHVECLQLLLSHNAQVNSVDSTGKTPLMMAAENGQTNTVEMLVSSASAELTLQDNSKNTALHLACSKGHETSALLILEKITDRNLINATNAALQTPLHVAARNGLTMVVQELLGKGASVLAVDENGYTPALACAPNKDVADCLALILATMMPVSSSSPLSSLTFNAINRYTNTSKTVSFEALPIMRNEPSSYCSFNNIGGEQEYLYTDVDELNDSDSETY

[17] = molecular target: Programmed cell death protein 6 (Homo sapiens) (UniProt O75340); experiment: Binding affinity to PDCD6 protein in human INA-6 cells after 3 hrs by nanoLC-MS/MS method; type: cell-based; in short: as §1
Sequence of Programmed cell death protein 6 (Homo sapiens) (O75340 whole entry): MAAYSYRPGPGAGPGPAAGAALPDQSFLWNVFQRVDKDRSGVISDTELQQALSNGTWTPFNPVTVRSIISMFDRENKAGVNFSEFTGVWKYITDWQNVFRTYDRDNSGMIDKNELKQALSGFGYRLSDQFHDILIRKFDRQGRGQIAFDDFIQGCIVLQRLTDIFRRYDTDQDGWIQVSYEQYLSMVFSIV

[18] = molecular target: Serine/threonine-protein phosphatase 6 regulatory ankyrin repeat subunit B (Homo sapiens) (UniProt Q8N8A2); experiment: Binding affinity to serine/threonine-protein phosphatase 6 regulatory ankyrin repeat subunit B in human INA-6 cells after 3 hrs by nanoLC-MS/MS method; type: cell-based; in short: as §1
[19] = molecular target: CCR4-NOT transcription complex subunit 4 (Homo sapiens) (UniProt O95628); experiment: Binding affinity to CCR4-NOT transcription complex subunit 4 in human INA-6 cells after 3 hrs by nanoLC-MS/MS method; type: cell-based; in short: as §1
Sequence of CCR4-NOT transcription complex subunit 4 (Homo sapiens) (O95628 whole entry, one chain of several): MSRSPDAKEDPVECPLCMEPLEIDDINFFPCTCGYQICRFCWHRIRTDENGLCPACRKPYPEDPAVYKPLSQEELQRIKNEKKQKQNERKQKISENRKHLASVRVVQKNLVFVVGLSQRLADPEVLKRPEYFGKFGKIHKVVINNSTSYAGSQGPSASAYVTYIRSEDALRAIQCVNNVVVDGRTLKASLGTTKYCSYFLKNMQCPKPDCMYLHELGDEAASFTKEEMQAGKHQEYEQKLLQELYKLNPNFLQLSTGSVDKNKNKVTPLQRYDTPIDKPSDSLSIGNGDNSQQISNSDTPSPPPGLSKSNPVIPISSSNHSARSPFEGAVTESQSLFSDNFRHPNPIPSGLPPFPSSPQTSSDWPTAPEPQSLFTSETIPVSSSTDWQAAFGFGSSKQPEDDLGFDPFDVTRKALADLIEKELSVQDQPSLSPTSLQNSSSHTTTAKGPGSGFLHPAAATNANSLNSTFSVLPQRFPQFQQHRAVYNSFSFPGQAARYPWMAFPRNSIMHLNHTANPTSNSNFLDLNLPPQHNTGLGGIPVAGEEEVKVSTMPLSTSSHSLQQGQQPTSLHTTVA

INA-6 [20] = experiment: Inhibition of heat shock response in human INA-6 cells assessed as reduction in HSF-1 mediated upregulation of the heat shock protein HSP27 at 50 uM preincubated for 4 hrs followed by HSP90 inhibitor and HSR inducer NVP-AUY922 addition measured after 4 hrs by Western blot method; type: functional, cell-based
In short: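 INA-6 myeloma cells pretreated with test compound for 4 h, then co-treated with the HSP90 inhibitor/HSR inducer NVP-AUY922 for a further 4 h. Cells harvested; HSP72, HSP27, HSF1 or phospho-HSF1 probed by Western blot with β-actin as loading control. DMSO-only cells were the negative control; NVP-AUY922-only cells were the positive control.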

[21] = molecular target: Protein MON2 homolog (Homo sapiens) (UniProt Q7Z3U7); experiment: Binding affinity to MON2 protein in human INA-6 cells after 3 hrs by nanoLC-MS/MS method; type: cell-based; in short: as §1
[22] = molecular target: Protein CIP2A (Homo sapiens) (UniProt Q8TCG1); experiment: Binding affinity to CIP2A protein in human INA-6 cells after 3 hrs by nanoLC-MS/MS method; type: cell-based; in short: as §1
[23] = molecular target: Mitogen-activated protein kinase kinase kinase 5 (Homo sapiens) (UniProt Q99683); experiment: Binding affinity to MAP3K5 in human INA-6 cells after 3 hrs by nanoLC-MS/MS method; type: cell-based; in short: as §1
[24] = molecular target: CCR4-NOT transcription complex subunit 7 (Homo sapiens) (UniProt Q9UIV1); experiment: Binding affinity to CCR4-NOT transcription complex subunit 7 in human INA-6 cells after 3 hrs by nanoLC-MS/MS method; type: cell-based; in short: as §1
[25] = molecular target: CCR4-NOT transcription complex subunit 11 (Homo sapiens) (UniProt Q9UKZ1); experiment: Binding affinity to CCR4-NOT transcription complex subunit 11 in human INA-6 cells after 3 hrs by nanoLC-MS/MS method; type: cell-based; in short: as §1
Peflin (Homo sapiens) = Peflin (Homo sapiens) (UniProt Q9UBV8); experiment: Binding affinity to PEF1 protein in human INA-6 cells after 3 hrs by nanoLC-MS/MS method; type: cell-based; in short: as §1
[26] = molecular target: Gem-associated protein 7 (Homo sapiens) (UniProt Q9H840); experiment: Binding affinity to GEMIN7 in human INA-6 cells after 3 hrs by nanoLC-MS/MS method; type: cell-based; in short: as §1
Sequence of Gem-associated protein 7 (Homo sapiens) (Q9H840 whole entry): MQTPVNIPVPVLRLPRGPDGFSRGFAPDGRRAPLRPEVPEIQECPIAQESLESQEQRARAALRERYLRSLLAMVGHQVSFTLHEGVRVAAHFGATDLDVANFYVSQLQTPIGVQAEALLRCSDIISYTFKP

[27] = molecular target: DNA-dependent protein kinase catalytic subunit (Homo sapiens) (UniProt P78527); experiment: Binding affinity to PRKDC protein in human INA-6 cells after 3 hrs by nanoLC-MS/MS method; type: cell-based; in short: as §1

Compound | Activity [1] | Activity [2] | Activity [3] | Activity [4] | Activity [5] | Activity [6] | Activity [7] | Activity [8] | Activity [9] | Activity [10] | Activity [11] | Activity [12] | Activity [13] | Activity [14] | HSP72 upregulation inhibition (active/not active) (INA-6 [15]) | Activity [16] | Activity [17] | Activity [18] | Activity [19] | activity call (active/not active) for inhibition of HSP27 upregulation (INA-6 [20]) | other results
O=C(CCCC[C@@H]1SC[C@@H]2NC(=O)N[C@@H]21)NCCOCCOCCNCCOc1ccc(C(C(=O)NCc2ccccc2)N(C(=O)CCc2ccccc2)C2CC2)cc1 (mixture of isomers) | Active | Active | Active | Active | Active | Active | Active | Active | Active | Active | Active | Active | Active | Active | inactive | Active | Active | Active | Active | inactive | Activity [21]: Active; Activity [22]: Active; Activity [23]: Active; Activity [24]: Active; Activity [25]: Active; Activity (Peflin (Homo sapiens)): Active; Activity [26]: Active; Activity [27]: Active
O=C(CCCC[C@@H]1SC[C@@H]2NC(=O)N[C@@H]21)NCCOCCOCCNCCOc1ccc(C(C(=O)NCc2ccccc2)N(C(=O)CCc2ccc(O)cc2)C2CC2)cc1 (mixture of isomers) | Active | Active | Active | Active | Active | Active | Active | Active | Active | Active | Active | Active | Active | Active | inactive | Active | Active | Active | Active | inactive | Activity [21]: Active; Activity [22]: Active; Activity [23]: Active; Activity [24]: Active; Activity [25]: Active; Activity (Peflin (Homo sapiens)): Active; Activity [26]: Active; Activity [27]: Active
